MrgX1 PAM: human MrgX1 positive allosteric modulation, primary screen; 310,000 tested, 0.63% active; MrgX1-HEK293, Fluo-4 calcium flux, FDSS; stronger effect = higher value; AID 588675; B-score at 10 µM;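 active means plate-corrected calcium response at least 3 library SD above typical, normal starting fluorescence, not activating the receptor alone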;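 further: compound read alongside a low EC10 to EC30 dose of BAM8-22 agonist; peak minus trough fluorescence over baseline measured at the second addition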
Target sequence (Q96LB2 whole entry, looked up): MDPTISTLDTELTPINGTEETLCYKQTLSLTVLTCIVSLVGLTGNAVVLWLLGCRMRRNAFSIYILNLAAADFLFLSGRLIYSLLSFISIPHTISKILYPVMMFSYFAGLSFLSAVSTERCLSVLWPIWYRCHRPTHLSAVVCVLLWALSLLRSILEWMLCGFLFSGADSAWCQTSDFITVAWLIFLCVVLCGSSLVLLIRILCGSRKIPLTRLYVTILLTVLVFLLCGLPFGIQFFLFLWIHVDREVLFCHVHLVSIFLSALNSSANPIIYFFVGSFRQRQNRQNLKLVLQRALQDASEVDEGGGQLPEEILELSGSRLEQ
RGS4 inh: human RGS4 inhibition. P49798. HEK293 M3R/RGS4 inducible, Fluo-4 calcium flux; stronger effect = higher value; triggered by carbachol at its EC20. B-score at 10 µM. 310,000 tested, 0.45% active. AID 463165;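 active means B-score, a plate-corrected calcium signal, over three deviations above library mean, with baseline fluorescence within five deviations of library mean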;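 further: RGS4 expression induced by doxycycline in cells with stable M3 receptor; B-score is computed from the integrated fluorescence ratio over baseline after carbachol; higher B-score means a larger calcium signal and so more RGS4 inhibition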
Target sequence (P49798 whole entry, looked up): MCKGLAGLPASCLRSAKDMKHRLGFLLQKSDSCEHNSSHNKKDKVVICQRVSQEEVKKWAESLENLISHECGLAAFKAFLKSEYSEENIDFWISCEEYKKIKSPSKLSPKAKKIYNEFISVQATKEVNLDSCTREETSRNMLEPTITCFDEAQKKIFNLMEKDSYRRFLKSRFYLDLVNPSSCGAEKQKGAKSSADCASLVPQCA
MrgX1 antagonist: human MrgX1 receptor antagonism, primary screen; Q96LB2; MRGX1-HEK293 calcium flux, Fluo-4, BAM8-22 antagonism; stronger effect = lower value; B-score at 10 µM; 310,000 tested, 1.3% active; AID 588676;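 active means calcium-response B-score plate-corrected more than 3 library SD below zero, starting fluorescence within 5 deviations, no agonist response on first addition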;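 further: peak minus trough fluorescence over baseline after final BAM8-22 challenge near maximal dose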
RGS4 act: potentiators or activators of RGS4; HEK293 M3R/inducible RGS4, carbachol calcium flux Fluo4; stronger effect = lower value; B-score at 10 µM; 310,000 tested, 0.92% active;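 active means B-score of the integrated calcium signal more than 4 SD below the library mean, with starting fluorescence not abnormally high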;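 further: negative B-score means reduced calcium response which marks RGS4 activation or potentiation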
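Assay system: Inducible-RGS4 HEK293 cells carrying M3 receptor | Schedule: Compound preincubation 20 min at room temperature before agonist | Signal: Kinetic calcium fluorescence imaging with Fluo4-AM dye, 2 µM | Read-out basis: B score from integrated fluorescence ratio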
MrgX1 ag: activates human MrgX1 receptor signaling; 310,000 tested, 0.44% active; B-score at 10 µM; MrgX1-HEK293 cells, Fluo-4 calcium fluorescence, agonist mode; stronger effect = higher value; Q96LB2;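 active means calcium response B-score plate-corrected fluorescence ratio at least 3 library SD, with starting fluorescence B-score inside 5 SD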
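Material – MrgX1-expressing HEK293 cells · Input – 15,000 cells seeded per well · Dosing – compound as first of three additions · Times – overnight seeding, then 1 h dark dye loading · Measured by – kinetic Fluo-4 NW fluorescence of intracellular calcium · Read-out – B-scored fluorescence response ratio · Benchmarks – positive and negative control wells on each plate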
An asterisk follows results filed as active. An excerpt weighted towards active compounds, which were near 3.5% of everything screened.

For CC(C)CC(=O)Nc1ccc(-c2nc3ccccc3c(=O)[nH]2)cc1 the results were MrgX1 PAM inactive, RGS4 inh inactive, MrgX1 antagonist inactive, RGS4 act inactive and MrgX1 ag inactive.
COc1cc(CNC(C)(C)C)cc(Br)c1OCc1cccs1 was read as MrgX1 PAM inactive, RGS4 inh inactive, MrgX1 antagonist -6.1*, RGS4 act inactive and MrgX1 ag inactive.
`CCOc1ccc(N2C(=O)CC(Sc3nc(-c4cccs4)cc(C(F)(F)F)c3C#N)C2=O)cc1` (stereo not drawn) gave MrgX1 PAM inactive, RGS4 inh inactive, MrgX1 antagonist -7.1*, RGS4 act inactive and MrgX1 ag inactive.
`C=CCN1C(=O)N/C(=C/c2ccc(N3CCOCC3)o2)C1=O` gave MrgX1 PAM inactive, RGS4 inh inactive, MrgX1 antagonist -5.1*, RGS4 act inactive and MrgX1 ag inactive.
`CCC1(c2ccc(F)cc2)NC(=O)N(CC(=O)NCc2ccccc2Cl)C1=O` (stereo not drawn) gave MrgX1 PAM inactive, RGS4 inh inactive, MrgX1 antagonist inactive, RGS4 act inactive and MrgX1 ag inactive.
`CCOC(=O)N1CCN(S(=O)(=O)c2ccc(C(=O)N(CCCN(C)C)c3nc4cc(OC)ccc4s3)cc2)CC1` gave MrgX1 PAM inactive, RGS4 inh inactive, MrgX1 antagonist inactive, RGS4 act -7.6* and MrgX1 ag inactive.
For COc1ccc(-c2cc3ccccc3s2)cc1[C@H]1[C@H]2C=CC[C@@H](C)[C@@H]2C(=O)N1Cc1ccccc1 the results were MrgX1 PAM inactive, RGS4 inh inactive, MrgX1 antagonist inactive, RGS4 act inactive and MrgX1 ag inactive.
`O=C1C2C3c4ccccc4C(c4ccccc43)C2C(=O)N1CN1CCOCC1` (stereo not drawn) gave MrgX1 PAM inactive, RGS4 inh inactive, MrgX1 antagonist inactive, RGS4 act inactive and MrgX1 ag inactive.
Cc1cc(SCC(=O)OC(C)C(=O)N(C)c2ccccc2)nc2ccccc12 (stereo not drawn) was read as MrgX1 PAM inactive, RGS4 inh inactive, MrgX1 antagonist inactive, RGS4 act inactive and MrgX1 ag inactive.
CC(=O)OCC(=O)Nc1ccc([N+](=O)[O-])cc1Cl was read as MrgX1 PAM inactive, RGS4 inh inactive, MrgX1 antagonist inactive, RGS4 act inactive and MrgX1 ag inactive.
For Nc1cc(N)c(OCC(F)(F)F)cc1OCC(F)(F)F the results were MrgX1 PAM inactive, RGS4 inh 6.7*, MrgX1 antagonist inactive, RGS4 act inactive and MrgX1 ag inactive.
For Nc1ccc(-c2nc3ccccc3[nH]2)cc1 the results were MrgX1 PAM inactive, RGS4 inh inactive, MrgX1 antagonist inactive, RGS4 act inactive and MrgX1 ag inactive.
Screening CCOC(=O)c1cnc2c(cnn2C)c1Oc1ccc(OC)cc1 returned MrgX1 PAM inactive, RGS4 inh inactive, MrgX1 antagonist inactive, RGS4 act inactive and MrgX1 ag inactive.
c1ccc(COc2cccc(CN3CCc4ccccc4C3)c2)cc1 was read as MrgX1 PAM inactive, RGS4 inh inactive, MrgX1 antagonist inactive, RGS4 act inactive and MrgX1 ag inactive.
Screening CN1CCN(C2=Cc3ccccc3Sc3cc(F)c(Cl)cc32)CC1 returned MrgX1 PAM inactive, RGS4 inh inactive, MrgX1 antagonist inactive, RGS4 act -10* and MrgX1 ag inactive.
`O=C(COc1ccc(NS(=O)(=O)c2ccc(F)cc2)cc1)N1CCOCC1` gave MrgX1 PAM inactive, RGS4 inh inactive, MrgX1 antagonist inactive, RGS4 act inactive and MrgX1 ag inactive.
Screening CCOC(=O)Cc1csc(SCC(=O)NC2CCCC(C)C2C)n1 (stereo not drawn) returned MrgX1 PAM inactive, RGS4 inh inactive, MrgX1 antagonist inactive, RGS4 act inactive and MrgX1 ag inactive.
Screening CC12COC3(C(=O)Nc4ccc([N+](=O)[O-])cc4)CC1CCC32C (stereo not drawn) returned MrgX1 PAM 8.4*, RGS4 inh inactive, MrgX1 antagonist inactive, RGS4 act inactive and MrgX1 ag inactive.
Cc1cc2nccc(-c3cccnc3)n2n1 was read as MrgX1 PAM inactive, RGS4 inh inactive, MrgX1 antagonist inactive, RGS4 act inactive and MrgX1 ag inactive.
COc1ccc(-c2ccc(CO)o2)cc1N was read as MrgX1 PAM inactive, RGS4 inh inactive, MrgX1 antagonist inactive, RGS4 act inactive and MrgX1 ag inactive.
CCCCN(C)CCCNC(=O)c1cn(CC)c2ccc(S(=O)(=O)N3CCc4ccccc4C3)cc2c1=O was read as MrgX1 PAM inactive, RGS4 inh inactive, MrgX1 antagonist inactive, RGS4 act -7.7* and MrgX1 ag inactive.
C[C@@H]1NC(=O)c2cc([N+](=O)[O-])cc(I)c2OCC[C@@H](C(=O)NC(CC(=O)O)C(N)=O)NC(=O)[C@H](CCC(=O)O)NC1=O (stereo partly drawn) was read as MrgX1 PAM inactive, MrgX1 antagonist inactive and MrgX1 ag inactive.
For C[C@H](O)c1[nH]c2cc(F)ccc2c1[C@H](C)O the results were MrgX1 PAM inactive, RGS4 inh inactive, MrgX1 antagonist inactive, RGS4 act inactive and MrgX1 ag inactive.
COCCCNC(=S)N1CCN(c2nc(-c3ccc(F)cc3)cs2)CC1 was read as MrgX1 PAM inactive, RGS4 inh inactive, MrgX1 antagonist inactive, RGS4 act inactive and MrgX1 ag inactive.
CC(C)n1cc(CN2CCC(Oc3ccc(C(=O)N4CCCC4)cc3)CC2)cn1 was read as MrgX1 PAM inactive, RGS4 inh inactive, MrgX1 antagonist inactive, RGS4 act inactive and MrgX1 ag inactive.
C#CCN1C(=O)S/C(=C/C=C/c2ccc(N(C)C)cc2)C1=O was read as MrgX1 PAM inactive, MrgX1 antagonist -5.3* and MrgX1 ag inactive.
Screening CCOC(=O)c1sc(N)c(C#N)c1COC(=O)CNC(=O)c1cc(OC)c(OC)c(OC)c1 returned MrgX1 PAM inactive, RGS4 inh inactive, MrgX1 antagonist -6.6*, RGS4 act inactive and MrgX1 ag inactive.
CCn1c2ccc(F)cc2c2nnc(SCCN3CCCCC3)nc21 was read as MrgX1 PAM inactive, RGS4 inh inactive, MrgX1 antagonist inactive, RGS4 act -7* and MrgX1 ag inactive.
`C/C(=C\C(=S)Nc1ccccc1)Nc1ccc2ccccc2c1` gave MrgX1 PAM inactive, RGS4 inh inactive, MrgX1 antagonist -4.5*, RGS4 act inactive and MrgX1 ag inactive.
Screening CCC1S/C(=N/N=C/c2ccco2)N(Cc2ccccc2C)C1=O (stereo not drawn) returned MrgX1 PAM inactive, RGS4 inh inactive, MrgX1 antagonist inactive, RGS4 act inactive and MrgX1 ag inactive.
